# From ChEMBL document CHEMBL1147042, “Modafinil enhances thalamocortical activity by increasing neuronal electrotonic coupling” (2007)
# Active and inactive are the calls of the source. The rule behind the calls is not given here.
# Columns and labels:
# Cortex [1] = test: Induction of 40-Hz shock-stimulated Sprague-Dawley rat cortical activity assessed as increase in peak amplitude at 100 uM after 15 mins by voltage-sensitive dye imaging method; format: functional
# Method in brief: (§1)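 Rat barrel-cortex slices (300–450 μm) came from Sprague–Dawley rats of either sex, P10–18. Slices recovered at 35°C for ≥30 min, then were held in oxygenated ACSF (pH 7.4) at 32°C. Staining used RH 414 or di-4-ANEPPS (0.025 mg/ml). White matter was stimulated at 10 Hz or 40 Hz. Modafinil was applied for 15 min. Optical response was taken as fractional fluorescence ΔF/F.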
# [2] = Increase in electronic coupling in Sprague-Dawley rat cortical interneurons assessed as coupling coefficient at 100 uM by […]; format: functional
# Rattus norvegicus [3] = species: Rattus norvegicus; test: Reduction of input resistance in Long-Evans rat inferior olivary neurons at 150 uM relative to control by single-patch clamp method; format: functional
# Method in brief: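 Input resistance was probed with hyperpolarizing current pulses before and after local application of modafinil (100–150 μM).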
# Thalamocortex [4] = test: Effect on paired-pulse ventrobasal stimulation induced excitatory postsynaptic current in 40-Hz shock-stimulated C57BL/6 mouse thalamocortical slices; format: functional, tissue-based; details: Brain
# Rattus norvegicus [5] = species: Rattus norvegicus; test: Increase in electronic coupling of Long-Evans rat inferior olivary neurons at 150 uM by single-patch clamp method; format: functional
# Method in brief: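 Paired patch recording was done at 32°C in ACSF. Hyperpolarizing current was injected into one neuron of a pair. Coupling coefficient = coupled-cell response ÷ injected-cell response, averaged over 10–20 trials. Measured before and after 150 μM modafinil; n = 7 pairs.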
# Thalamocortex [6] = test: Induction of 40-Hz shock-stimulated C57BL/6 mouse thalamocortical activity assessed as increase in peak amplitude at 0.2 uM after 15 mins by voltage-sensitive dye imaging method; format: functional, Brain
# Method in brief: (§2)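 Thalamocortical slices (350–400) came from C57BL/6 mice of either sex, P7–20, anesthetized with pentobarbital 120 mg/kg i.p. Slices recovered at 35°C for ≥30 min, then sat in oxygenated ACSF (pH 7.4) at 32°C. They were stained with RH 414 or di-4-ANEPPS (0.025 mg/ml). White matter received 10-Hz and/or 40-Hz electrical stimulation. Modafinil was bath-perfused and read at 15 min. Signal was ΔF/F.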
# Thalamocortex [7] = test: Induction of 10-Hz shock-stimulated C57BL/6 mouse thalamocortical activity assessed as increase in peak amplitude at 0.2 uM after 15 mins by voltage-sensitive dye imaging method; format: functional, Brain; method in brief: as §2
# Rattus norvegicus [8] = species: Rattus norvegicus; test: Increase in electronic coupling of Long-Evans rat inferior olivary neurons in presence of CaMK2 inhibitor KN93 by single-patch clamp method; format: functional
# Cortex [9] = test: Induction of 10-Hz shock-stimulated Sprague-Dawley rat cortical activity assessed as increase in slope of rising phase after 15 mins by voltage-sensitive dye imaging method; format: functional; method in brief: as §1
# Cortex [10] = test: Induction of 10-Hz shock-stimulated Sprague-Dawley rat cortical activity assessed as increase in peak amplitude at 100 uM after 15 mins by voltage-sensitive dye imaging method; format: functional; method in brief: as §1
# Thalamocortex [11] = test: Effect on C57BL/6 mouse thalamocortical activity in presence of PKA inhibitor KT5720 by voltage-sensitive dye imaging method; format: functional; details: Brain
# Cortex [12] = test: Induction of 40-Hz shock-stimulated Sprague-Dawley rat cortical activity assessed as increase in peak amplitude at 0.2 uM after 15 mins by voltage-sensitive dye imaging method; format: functional; method in brief: as §1
# Rattus norvegicus [13] = species: Rattus norvegicus; test: Reversal of increase in electronic coupling in Sprague-Dawley rat cortical interneurons assessed as input conductance change at 50 uM in presence of gap junction inhibitor mefloquine by […]; format: functional
# Cortex [14] = test: Induction of 10-Hz shock-stimulated Sprague-Dawley rat cortical activity assessed as increase in peak amplitude at 0.2 uM after 15 mins by voltage-sensitive dye imaging method; format: functional; method in brief: as §1
# Thalamocortex [15] = test: Induction of 10-Hz shock-stimulated C57BL/6 mouse thalamocortical activity assessed as increase in peak amplitude at 100 uM after 15 mins by voltage-sensitive dye imaging method; format: functional, Brain; method in brief: as §2
# Cortex [16] = test: Induction of 10-Hz shock-stimulated Sprague-Dawley rat cortical activity assessed as increase in slope of rising phase at 0.2 uM after 15 mins by voltage-sensitive dye imaging method; format: functional; method in brief: as §1
# Thalamocortex [17] = test: Induction of 40-Hz shock-stimulated C57BL/6 mouse thalamocortical activity assessed as increase in slope of rising phase at 0.2 uM after 15 mins by voltage-sensitive dye imaging method; format: functional, Brain; method in brief: as §2
# Rattus norvegicus [18] = species: Rattus norvegicus; test: Increase in electronic coupling in Sprague-Dawley rat cortical interneurons assessed as input conductance change at 50 uM by […]; format: functional
# Thalamocortex [19] = test: Induction of 40-Hz shock-stimulated C57BL/6 mouse thalamocortical activity assessed as increase in slope of rising phase after 15 mins by voltage-sensitive dye imaging method; format: functional, Brain; method in brief: as §2
# Thalamocortex [20] = test: Effect on C57BL/6 mouse thalamocortical activity in presence of CaMK2 inhibitor KN93 by voltage-sensitive dye imaging method; format: functional; details: Brain
# Thalamocortex [21] = test: Effect on excitatory synaptic transmission in C57BL/6 mouse thalamocortical slices assessed as increase in input conductance in presence of GABAA, GABAB and NMDA blockers by single patch clamp recording; format: functional, Brain
# Thalamocortex [22] = test: Induction of 10-Hz shock-stimulated C57BL/6 mouse thalamocortical activity assessed as increase in slope of rising phase after 15 mins by voltage-sensitive dye imaging method; format: functional, Brain; method in brief: as §2
# Cortex [23] = test: Induction of 40-Hz shock-stimulated Sprague-Dawley rat cortical activity assessed as increase in slope of rising phase after 15 mins by voltage-sensitive dye imaging method; format: functional; method in brief: as §1
# Thalamocortex [24] = test: Induction of 40-Hz shock-stimulated C57BL/6 mouse thalamocortical activity assessed as increase in peak amplitude at 100 uM after 15 mins by voltage-sensitive dye imaging method; format: functional, Brain; method in brief: as §2
# Thalamocortex [25] = test: Induction of 10-Hz shock-stimulated C57BL/6 mouse thalamocortical activity assessed as increase in slope of rising phase at 0.2 uM after 15 mins by voltage-sensitive dye imaging method; format: functional, Brain; method in brief: as §2
# Cortex [26] = test: Induction of 40-Hz shock-stimulated Sprague-Dawley rat cortical activity assessed as increase in slope of rising phase at 0.2 uM after 15 mins by voltage-sensitive dye imaging method; format: functional; method in brief: as §1
structure (smiles),measurement,setting,value
NC(=O)C[S+]([O-])C(c1ccccc1)c1ccccc1 (stereo unspecified) [MODAFINIL],Activity,Cortex [1],75%
same,Activity,[2],70%
same,Activity,Rattus norvegicus [3],Active
same,Activity,Thalamocortex [4],inactive
same,Activity,Rattus norvegicus [5],Active
same,Activity,Thalamocortex [6],75%
same,Activity,Thalamocortex [7],70%
same,Activity,Rattus norvegicus [8],inactive
same,Activity,Cortex [9],31%
same,Activity,Cortex [10],65%
same,Activity,Thalamocortex [11],Active
same,Activity,Cortex [12],75%
same,Activity,Rattus norvegicus [13],Active
same,Activity,Cortex [14],70%
same,Activity,Thalamocortex [15],65%
same,Activity,Cortex [16],67%
same,Activity,Thalamocortex [17],35%
same,Activity,Rattus norvegicus [18],Active
same,Activity,Thalamocortex [19],32%
same,Activity,Thalamocortex [20],inactive
same,Activity,Thalamocortex [21],31%
same,Activity,Thalamocortex [22],31%
same,Activity,Cortex [23],32%
same,Activity,Thalamocortex [24],75%
same,Activity,Thalamocortex [25],67%
same,Activity,Cortex [26],35%
